Active and inactive are the calls of the source. The calls are words filed in the database; no cut-off is given here.
Legend:
[1] = test system: HREC; experiment: Antiangiogenic activity against HREC cells assessed as inhibition of tube formation measured after 24 hrs by matrigel based tube formation assay; format: functional, cell-based; details: Homo sapiens
[2] = test system: HREC; experiment: Antimigratory activity against VEGF-A stimulated HREC assessed as wound closure at 5 uM measured after 48 hrs by wound closure assay; format: functional, tissue-based; details: Homo sapiens
Procedure, shortened: (§1)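 Primary HREC grown to confluence were scratched to make a 1 mm wound and washed with PBS. They were then incubated 48 h at 37 °C in complete medium with 80 ng/mL VEGF-A and 5 μM compound, alone or with 2 μM PTZ or 2 μM AC927. Wounds were photographed by phase contrast at 0, 24 and 48 h, and closure taken as the distance both fronts moved into the wound. Mean ± SEM of three independent experiments, three wells each.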

[3] = Displacement of [3H]-DTG from sigma 2 receptor in guinea pig brain membranes after 120 mins by microbeta scintillation counting method
[4] = test system: HREC; experiment: Antimigratory activity against VEGF-A stimulated HREC assessed as inhibition of cell motility at 5 uM in presence of AC927 measured after 48 hrs by wound closure assay; format: functional; details: Homo sapiens; procedure, shortened: as §1
[5] = test system: HREC; experiment: Antimigratory activity against VEGF-A stimulated HREC assessed as wound closure at 5 uM in presence of PTZ measured after 48 hrs by wound closure assay; format: functional, tissue-based; details: Homo sapiens; procedure, shortened: as §1
[6] = Antiangiogenic activity against VEGF-A stimulated human retinal endothelial cell assessed as cell proliferation measured after 24 hrs by crystal violet assay; format: functional; details: HREC
Procedure, shortened: (§2)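 They were then treated at 5 μM with or without 80 ng/mL VEGF-A, with DMSO as vehicle. Cells were PBS-washed, fixed in 4% paraformaldehyde, stained with 0.5% crystal violet in 20% methanol, extracted with 10% acetic acid and read at 570/590 nm. Proliferation is given as % of vehicle; triplicate.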

[7] = Antiangiogenic activity against VEGF-A stimulated human retinal endothelial cell assessed as cell proliferation measured after 48 hrs by crystal violet assay; format: functional; details: HREC; procedure, shortened: as §2
[8] = Antiangiogenic activity against VEGF-A stimulated Human endothelial cell assessed as cell proliferation measured after 72 hrs by crystal violet assay; format: functional, tissue-based
[9] = Antiproliferative activity against VEGF-A stimulated human retinal endothelial cell assessed as reduction in cell viability measured after 24 hrs by MTT assay; format: functional; details: HREC
[10] = Antiproliferative activity against VEGF-A stimulated human retinal endothelial cell assessed as reduction in cell viability measured after 48 hrs by MTT assay; format: functional; details: HREC
[11] = Antiproliferative activity against VEGF-A stimulated human retinal endothelial cell assessed as reduction in cell viability measured after 72 hrs by MTT assay; format: functional; details: HREC

Row | Structure (SMILES) | Activity [1] | Activity [2] | Ki [3] [µM] | Activity [4] | IC50 [7] [µM] | IC50 [8] [µM] | also measured
1 | CCCC(CCC)C(=O)OC(CCCN1CCC(O)(c2ccc(Cl)cc2)CC1)c1ccc(F)cc1 (racemic) | Active | Active | 0.124 | – | – | – | –
2 | CCCC(CCC)C(=O)O[C@H](CCCN1CCC(O)(c2ccc(Cl)cc2)CC1)c1ccc(F)cc1 | Active | Active | – | inactive | – | – | Activity [5]: inactive
3 | CCCC(CCC)C(=O)O [VALPROIC ACID] | – | – | – | – | 1450 | 1380 | IC50 [6]: 1230 µM
4 | CCCC(CCC)C(=O)O[C@@H](CCCN1CCC(O)(c2ccc(Cl)cc2)CC1)c1ccc(F)cc1 | Active | Active | – | inactive | – | – | –
5 | OC(CCCN1CCC(O)(c2ccc(Cl)cc2)CC1)c1ccc(F)cc1 (racemic) [HYDROXYHALOPERIDOL] | – | – | – | – | 129 | 69.2 | IC50 [9]: > 200 µM; IC50 [10]: 128 µM; IC50 [11]: 69 µM
6 | O[C@H](CCCN1CCC(O)(c2ccc(Cl)cc2)CC1)c1ccc(F)cc1 | – | – | 0.032 | – | – | – | –
